Laboratory results: article PMC3424002 (ACS medicinal chemistry letters, 2012)
“Also recorded” adds a separate entry of the source.

How the values were obtained:
rat mGluR5 = rat mGluR5 (Rattus norvegicus, UniProt P31424); type: cell-based; conditions: for effect on IP1 levels / accumulation: in the absence of QA (agonist)
mice [1] = test: Novel open-field test; type: in vivo, mouse; conditions: for locomotor activity / amount of time spent in the center of the novel open-field: i.p. 15 minutes prior to testing; for locomotor activity: Figure 3A; for amount of time spent in the center of the novel open-field: Figure 3B
How it was run: (§1)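 Mice received test compound by ip injection 15 min before testing, with each compound compared against its own within-group vehicle cohort. Compounds were suspended in 2% ethanol, 10% Tween 80 and water; one reference NAM was instead dissolved in saline. Prototypical mGluR5 NAMs served as positive controls. There were 10–12 mice per dose, and data are means ± SEM analysed by one-way ANOVA with Bonferroni post hoc test.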

mice [2] = test: Light-dark box test; type: in vivo, mouse; conditions: i.p. 15 minutes prior to testing; for proportion of time spent in the light compartment: Figure 3C; for number of compartment transitions: Figure 3D
How it was run: as §1

mice [3] = test: Mouse models of anxiety-like behaviors; type: in vivo; conditions: for doses giving statistically significant effects consistent with anxiolysis: i.p., open-field and light-dark box tests
mGluR5 [4] = molecular target: mGluR5 (Rattus norvegicus, UniProt P31424); test: Displacement of [3H]1; type: binding; conditions: ratio of Ki values versus 1 (MPEP)
[5] = test system: 63 additional receptors and ion channels; test: Screening in 63 additional receptors and ion channels; type: binding; conditions: 100 nM; any of 63 additional receptors and ion channels
mGluR5 [6] = conditions: 10 mg/kg, mouse brain; cited from earlier work

rat mGluR5, sequence (P31424 21-1203): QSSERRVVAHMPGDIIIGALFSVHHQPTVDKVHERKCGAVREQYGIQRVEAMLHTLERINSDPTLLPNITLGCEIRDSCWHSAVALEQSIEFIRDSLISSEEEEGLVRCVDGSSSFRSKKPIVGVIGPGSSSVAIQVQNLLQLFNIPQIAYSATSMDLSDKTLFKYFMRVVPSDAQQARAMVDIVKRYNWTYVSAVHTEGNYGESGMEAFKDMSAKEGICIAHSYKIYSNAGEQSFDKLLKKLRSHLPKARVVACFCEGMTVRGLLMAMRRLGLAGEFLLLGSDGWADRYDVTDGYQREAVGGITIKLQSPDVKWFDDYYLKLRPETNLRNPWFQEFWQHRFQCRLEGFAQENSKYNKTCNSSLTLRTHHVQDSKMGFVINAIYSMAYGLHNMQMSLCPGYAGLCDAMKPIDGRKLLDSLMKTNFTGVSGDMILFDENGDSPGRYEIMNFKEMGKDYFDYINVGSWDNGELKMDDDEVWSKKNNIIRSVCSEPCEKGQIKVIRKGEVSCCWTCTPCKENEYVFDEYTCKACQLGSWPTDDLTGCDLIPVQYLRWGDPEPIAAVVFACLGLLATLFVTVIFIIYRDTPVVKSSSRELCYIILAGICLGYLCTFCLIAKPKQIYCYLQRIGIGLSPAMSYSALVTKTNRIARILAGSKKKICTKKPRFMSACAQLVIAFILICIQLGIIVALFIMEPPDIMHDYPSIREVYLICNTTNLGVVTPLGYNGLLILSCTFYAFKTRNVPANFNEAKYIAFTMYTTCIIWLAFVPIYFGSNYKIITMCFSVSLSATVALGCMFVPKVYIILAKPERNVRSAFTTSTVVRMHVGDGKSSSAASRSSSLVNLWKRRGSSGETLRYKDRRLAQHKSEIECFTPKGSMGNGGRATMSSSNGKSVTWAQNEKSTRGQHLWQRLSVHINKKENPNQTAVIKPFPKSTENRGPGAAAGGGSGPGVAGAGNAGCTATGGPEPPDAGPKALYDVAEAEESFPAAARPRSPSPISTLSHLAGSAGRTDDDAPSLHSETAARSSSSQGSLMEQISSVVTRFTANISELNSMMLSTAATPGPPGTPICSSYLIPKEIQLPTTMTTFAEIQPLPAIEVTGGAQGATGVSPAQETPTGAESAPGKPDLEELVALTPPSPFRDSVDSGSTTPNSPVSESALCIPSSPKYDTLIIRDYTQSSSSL
mGluR5 (Rattus norvegicus, UniProt P31424), sequence (P31424 21-1203): as above

SMILES	effect on IP1 levels / accumulation (rat mGluR5)	locomotor activity (mice [1])	amount of time spent in the center of the novel open-field (mice [1])	proportion of time spent in the light compartment (mice [2])	number of compartment transitions (mice [2])	doses giving statistically significant effects consistent with anxiolysis (mice [3]) [mg/kg]	effect on IP1 levels (agonist) (rat mGluR5; agonist stimulation of mGluR5)	fold increase in mGluR5 binding affinity over compound 1 (mGluR5 [4])	overall / locomotor activity at the highest tested doses (mice [1])	anxiolytic effects at the highest tested doses (mice [3])	inhibition of binding at other targets [5] [%]	mGluR5 receptor occupancy (mGluR5 [6])
Cc1nc(C#Cc2cccnc2)cs1 [Compound 2, 3-((2-methyl-1,3-thiazol-4-yl)ethynyl)pyridine, reference compound]	potently decreased IP1 levels from baseline; also recorded: dose-dependent inverse agonism	dose-dependently increased	dose-dependently increased	dose-dependently increased	dose-dependently increased	10	–	–	–	–	–	–
N[C@@H](Cn1oc(=O)[nH]c1=O)C(=O)O [QA, quisqualic acid]	–	–	–	–	–	–	dose-dependently increased IP1 levels; also recorded: increased IP1 accumulation	–	–	–	–	–
Cc1cccc(C#Cc2cc(F)cc(C#N)c2)n1 [Compound 7i]	potently decreased IP1 levels from baseline; also recorded: dose-dependent inverse agonism	dose-dependently increased	dose-dependently increased	dose-dependently increased	dose-dependently increased	0.3	–	approximately 24 fold	no corresponding loss of locomotor activity	loss of anxiolytic effects	< 13	–
N#Cc1cc(F)cc(C#Cc2cccc(C#N)n2)c1 [Compound 7j]	potently decreased IP1 levels from baseline; also recorded: dose-dependent inverse agonism	dose-dependently increased	dose-dependently increased	dose-dependently increased	dose-dependently increased	0.1 to 0.3	–	–	depression in overall activity	loss of anxiolytic effects	–	–
Cc1cccc(C#Cc2ccccc2)n1 [Compound 1, 2-methyl-6-(phenylethynyl)pyridine, reference compound]	potently decreased IP1 levels from baseline; also recorded: dose-dependent inverse agonism	dose-dependently increased	dose-dependently increased	dose-dependently increased	dose-dependently increased	3 to 30	–	–	no corresponding loss of locomotor activity	loss of anxiolytic effects	–	full
